From publication PMC4784479 (Arthritis & rheumatology (Hoboken, N.J.), 2015) come the findings set out here.

*1 amine or outer side, *2 acyl side, *3 side chain or, on linkers, in order; H or OH if unused. Where a SMILES comes first, the peptide text is derived from it. Bridges are numbered along the chain shown (N, C = ends). Where no end group is shown, it is not given here. [ ]: non-standard residue; d: D form. X1 = O=C(O)C[C@@H](C(=O)[*:2])N(CCCCN[*:3])[*:1]; X2 = C[C@@H](C(=O)[*:2])N(CCCCN[*:3])[*:1]; CO = O=C([*:1])[*:2]

One assay deals with primary mouse BMCs. The assay is described as follows: In vitro OC differentiation, primary mouse BMCs. It is filed as cell-based. Particulars: SE ligand 65–79*0401 29 μM, Fig. 1J. Put shortly:
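Primary bone marrow cells from mouse femurs and tibias were plated at 2 × 10^5/well in MEM with 10% FBS and penicillin/streptomycin. They received 10 ng/ml M-CSF alone for 2 d, then 4 d more with 10 ng/ml M-CSF plus 20 ng/ml RANKL, with or without SE ligand 65–79*0401 (29 μM). Cultures were fixed and TRAP-stained. TRAP-positive cells with more than three nuclei were counted. Results are mean ± SEM; Student's t-test.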

In another assay the test system is DBA/1 mice with CIA. Briefly: Collagen-induced arthritis. It is filed as in vivo, mouse. Particulars: disease amelioration at ng/kg-range doses; comparison with ref 24–26.
The target in the next assay is T1, recombinant mouse CRT (Mus musculus, UniProt P14211).
T1 sequence (P14211 18-416): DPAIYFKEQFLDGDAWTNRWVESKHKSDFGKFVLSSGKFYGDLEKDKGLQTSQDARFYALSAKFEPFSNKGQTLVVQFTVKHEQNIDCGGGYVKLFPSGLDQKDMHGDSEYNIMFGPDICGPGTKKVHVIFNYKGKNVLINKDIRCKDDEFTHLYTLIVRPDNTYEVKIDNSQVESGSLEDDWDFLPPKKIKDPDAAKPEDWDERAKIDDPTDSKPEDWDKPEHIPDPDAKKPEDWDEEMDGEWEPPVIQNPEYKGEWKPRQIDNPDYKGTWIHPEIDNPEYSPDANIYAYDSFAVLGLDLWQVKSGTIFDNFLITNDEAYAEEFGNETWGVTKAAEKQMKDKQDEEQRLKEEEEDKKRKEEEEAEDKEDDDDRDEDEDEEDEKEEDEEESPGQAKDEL
The assay is described as follows: SPR direct interaction with CRT. It is filed as binding. Particulars: immobilized recombinant CRT, Fig. 1A. Put shortly:
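Direct binding was measured by SPR on a CM5 chip preconditioned with NaOH, HCl and SDS pulses and activated with EDC/NHS. Recombinant mouse CRT was amine-coupled at 100 μg/ml (about 5500 RU), then ethanolamine-blocked. Analytes were injected at various concentrations at 25°C and 10 μl/min in HEPES pH 7.4 buffer with KCl, CaCl2, ZnCl2 and P-20. Signal was read in real time as resonance units.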

Assay [1] concerns the target T2, SE-activated NO signaling (Mus musculus, UniProt P14211).
T2 sequence (P14211 18-416): T1 sequence (P14211 18-416)
Briefly: SE ligand-activated NO signaling assay. Format: cell-based. The note with it: Linear DKCLA 170 μM, SE ligand 65–79*0401 57 μM, Fig. 1F.

Consider `CC(C)C[C@@H]1NC(=O)[C@H](CS)NC(=O)[C@H](CCCCN)NC(=O)[C@H](CC(=O)O)N(C(=O)[C@@H](N)Cc2c[nH]c3ccccc23)CCCCNC(=O)NCCCCN([C@@H](C)C(N)=O)C1=O` [HS(4–4)c Trp] (H-W[X1]KCL[X2]-NH2; linker 2-6 via CO; N-terminus and C-terminus assumed), for which the “Incremental SE-activated OC differentiation” value with primary mouse BMCs is on record as “significantly inhibited”. The “In vivo potency in CIA relative to emerging drugs (mg/kg-range doses)” value in the assay with DBA/1 mice with CIA was 1,000,000 fold.
For Ac-DKCLA (N-terminus assumed) [DKCLA], the “Interaction with CRT (SPR)” value at recombinant mouse CRT was “interacted with CRT”. Moreover, the “Inhibition of SE ligand-activated NO signaling” value in assay [1] is listed as “specifically blocked SE ligand-activated NO signaling”.
